These results are taken from ChEMBL document CHEMBL1151773, “Synthesis and biological evaluation of amide derivatives of (5,6-dimethoxy-2,3-dihydro-1H-inden-1-yl)acetic acid as anti-inflammatory agents with reduced gastrointestinal ulcerogenecity” (Eur J Med Chem, 2008).

Molecules are shown by their SMILES.

What all share (format): functional
Assay [1] relates to Rattus norvegicus. As to the kind of experiment: Antiinflammatory activity in Wistar rat assessed as inhibition of carrageenan-induced hind paw edema volume at 100 mg/kg, po administered 60 mins before carrageenan challenge after 2 hrs relative to control.
Assay [2] deals with Rattus norvegicus. As to the kind of experiment: Antiinflammatory activity in Wistar rat assessed as inhibition of carrageenan-induced hind paw edema volume at 100 mg/kg, po administered 60 mins before carrageenan challenge after 6 hrs relative to control. Background: Carrageenan injected into the paw causes an acute inflammation.
Assay [3] has as its system Rattus norvegicus. Nature of the assay: Antiinflammatory activity in Wistar rat assessed as inhibition of carrageenan-induced hind paw edema volume at 100 mg/kg, po administered 60 mins before carrageenan challenge after 24 hrs relative to control.
For assay [4], the system named is Rattus norvegicus. As to the kind of experiment: Antiinflammatory activity in Wistar rat assessed as inhibition of carrageenan-induced hind paw edema volume at 100 mg/kg, po administered 60 mins before carrageenan challenge after 4 hrs relative to control.
For assay [5], the system named is Rattus norvegicus. As to the kind of experiment: Antiinflammatory activity in Wistar rat assessed as inhibition of carrageenan-induced hind paw edema volume at 100 mg/kg, po administered 60 mins before carrageenan challenge after 1 hr relative to control.
The test system of another assay is Mus musculus. Nature of the assay: Analgesic activity in Swiss albino mouse assessed as inhibition of acetic acid-induced writhing at 100 mg/kg, po administered 60 mins before acetic acid challenge after 5 to 15 mins relative to control. The method, boiled down: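 Female Swiss albino mice, 20±5 g, fasted overnight with free water access, dosed orally; 1 h later injected i.p. with 1% v/v acetic acid at 0.1 ml/10 g. Writhes (full hind-limb extension) counted for 15 min, starting 5 min after injection; only animals giving 20 or more writhes used. % inhibition = 100(1−Wt/Wc) vs control group mean; six animals per group.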
(In writhing tests, fewer writhes than in controls are read as antinociception.)

Assay [6] deals with Rattus norvegicus. Nature of the assay: Antiinflammatory activity in Wistar rat assessed as inhibition of carrageenan-induced hind paw edema volume at 100 mg/kg, po administered 60 mins before carrageenan challenge after 3 hrs relative to control.
The subject of assay [7] is Rattus norvegicus. Nature of the assay: Antipyretic activity in Wistar rat assessed as change in LPS-induced rectal temperature at 100 mg/kg, po administered 30 mins before LPS challenge after 3 hrs. The method in brief: (§1)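 Adult female Wistar rats, 170±20 g, fasted 24 h, dosed orally at 09:00; 30 min later E. coli 0111:B4 phenol-extracted LPS in apyrogenic saline given i.p. Rectal temperature by telethermometer probe just before and 1–7 h hourly after LPS; temperature index calculated from these readings. n = 6.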

Assay [8] has as its system Rattus norvegicus. Nature of the assay: Antipyretic activity in Wistar rat assessed as change in LPS-induced rectal temperature at 100 mg/kg, po administered 30 mins before LPS challenge after 4 hrs. The method, boiled down:
as §1

Assay [9] concerns Rattus norvegicus. Nature of the assay: Antipyretic activity in Wistar rat assessed as change in LPS-induced rectal temperature at 100 mg/kg, po administered 30 mins before LPS challenge after 7 hrs. The method, boiled down:
as §1

The subject of assay [10] is Rattus norvegicus. Nature of the assay: Antipyretic activity in Wistar rat assessed as change in LPS-induced rectal temperature at 100 mg/kg, po administered 30 mins before LPS challenge after 1 hr. The method, boiled down:
as §1

In assay [11] the test system is Rattus norvegicus. As to the kind of experiment: Antipyretic activity in Wistar rat assessed as change in LPS-induced rectal temperature at 100 mg/kg, po administered 30 mins before LPS challenge after 2 hrs. The method, boiled down: as §1
The test system of assay [12] is Rattus norvegicus. As to the kind of experiment: Antipyretic activity in Wistar rat assessed as change in LPS-induced rectal temperature at 100 mg/kg, po administered 30 mins before LPS challenge after 6 hrs. The method in brief: as §1
The test system of assay [13] is Rattus norvegicus. As to the kind of experiment: Antipyretic activity in Wistar rat assessed as change in LPS-induced rectal temperature at 100 mg/kg, po administered 30 mins before LPS challenge after 5 hrs. The method, boiled down: as §1

Take `COc1cc2c(cc1OC)C(CC(=O)O)CC2` (centres undefined): the inhibition in vivo at 100 mg/kg amounted to 24% in the assay with Rattus norvegicus [1]; 20.4% in the assay on Rattus norvegicus [2]; 26.7% with Rattus norvegicus [3]; 23.9% with Rattus norvegicus [4]; 18.8% in the assay with Rattus norvegicus [5]; 44% in the assay with Mus musculus. For the same molecule, in the assay on Rattus norvegicus [6], the inhibition in vivo at 100 mg/kg is 27.5%.

Consider `COc1cc2c(cc1OC)C(CC(=O)NCCO)CC2` (centres undefined), for which the Activity with Rattus norvegicus [7] is 0.17 °C; in the assay with Rattus norvegicus [8], 0.34 °C; in the assay with Rattus norvegicus [9], 0.66 °C; in the assay on Rattus norvegicus [10], -0.65 °C; in the assay on Rattus norvegicus [11], -1.93 °C; in the assay with Rattus norvegicus [12], 0.65 °C. Also, the Activity in the assay with Rattus norvegicus [13] came to 0.57 °C. In addition, the inhibition in vivo at 100 mg/kg in the assay on Rattus norvegicus [1] was 0%; in the assay on Rattus norvegicus [2], 13%; with Rattus norvegicus [3] it was 13.3%; in the assay on Rattus norvegicus [4], 9.37%; in the assay with Rattus norvegicus [5], 0%; in the assay with Mus musculus, 29.8%. The inhibition in vivo at 100 mg/kg in the assay with Rattus norvegicus [6] amounted to 12.3%.

Turning to `COc1cc2c(cc1OC)C(CC(=O)N1CCOCC1)CC2` (centres undefined), the inhibition in vivo at 100 mg/kg was found to be 14% in the assay with Rattus norvegicus [1]; 14.8% in the assay with Rattus norvegicus [2]; 23.3% in the assay with Rattus norvegicus [3]; 13.3% in the assay on Rattus norvegicus [4]; 15.6% in the assay with Rattus norvegicus [5]; 23.6% with Mus musculus. Further, the inhibition in vivo at 100 mg/kg with Rattus norvegicus [6] stood at 19.6%.

`COc1cc2c(cc1OC)C(CC(=O)N1CCCC1)CC2` (centres undefined): the inhibition in vivo at 100 mg/kg in the assay on Rattus norvegicus [1] worked out at 20%; in the assay with Rattus norvegicus [2], 22.2%; in the assay on Rattus norvegicus [3], 33.3%; in the assay with Rattus norvegicus [4], 24.2%; in the assay with Rattus norvegicus [5], 4.69%; with Mus musculus it was 19.2%. Also, in the assay on Rattus norvegicus [6], the inhibition in vivo at 100 mg/kg turned out to be 26.1%.

For `COc1cc2c(cc1OC)C(CC(=O)N(C)C)CC2` (centres undefined), the inhibition in vivo at 100 mg/kg with Rattus norvegicus [1] worked out at 36%; in the assay on Rattus norvegicus [2] it was 33.3%; in the assay on Rattus norvegicus [3] it was 23.3%; in the assay with Rattus norvegicus [4] it was 35.9%; in the assay on Rattus norvegicus [5], 25%; in the assay with Mus musculus it was 22.6%. Besides, the inhibition in vivo at 100 mg/kg in the assay with Rattus norvegicus [6] was found to be 34.8%.

Consider `COc1cc2c(cc1OC)C(CC(N)=O)CC2` (centres undefined), for which the inhibition in vivo at 100 mg/kg with Rattus norvegicus [1] stood at 31%; in the assay on Rattus norvegicus [2], 27.8%; in the assay with Rattus norvegicus [3] it was 26.7%; in the assay with Rattus norvegicus [4] it was 31.2%; in the assay with Rattus norvegicus [5], 18.8%; with Mus musculus it was 24.6%. In addition, the inhibition in vivo at 100 mg/kg with Rattus norvegicus [6] is 30.4%.

For the molecule `CCNC(=O)CC1CCc2cc(OC)c(OC)cc21` (centres undefined), the inhibition in vivo at 100 mg/kg in the assay with Rattus norvegicus [1] came to 26%; in the assay on Rattus norvegicus [2] it was 20.4%; in the assay with Rattus norvegicus [3], 33.3%; in the assay on Rattus norvegicus [4], 26.6%; with Rattus norvegicus [5], 15.6%; with Mus musculus it was 23.6%. For the same molecule, in the assay with Rattus norvegicus [6], the inhibition in vivo at 100 mg/kg amounted to 26.1%.

Consider `COc1cc2c(cc1OC)C(CC(=O)N1CCCCC1)CC2` (centres undefined), for which the inhibition in vivo at 100 mg/kg in the assay with Rattus norvegicus [1] was determined as 22%; with Rattus norvegicus [2] it was 31.5%; in the assay with Rattus norvegicus [3], 40%; with Rattus norvegicus [4] it was 32%; in the assay on Rattus norvegicus [5], 18.8%; in the assay on Mus musculus, 44.7%. In addition, the inhibition in vivo at 100 mg/kg with Rattus norvegicus [6] worked out at 31.9%.

On to `CCCCNC(=O)CC1CCc2cc(OC)c(OC)cc21` (centres undefined), for which the inhibition in vivo at 100 mg/kg with Rattus norvegicus [1] is 24%; with Rattus norvegicus [2] it was 24.1%; in the assay with Rattus norvegicus [3] it was 36.7%; in the assay on Rattus norvegicus [4], 25%; in the assay on Rattus norvegicus [5], 31.2%; with Mus musculus, 39.4%. In addition, the inhibition in vivo at 100 mg/kg in the assay with Rattus norvegicus [6] came out at 27.5%.

With `CCCCCNC(=O)CC1CCc2cc(OC)c(OC)cc21` (centres undefined), the inhibition in vivo at 100 mg/kg in the assay on Rattus norvegicus [1] was determined as 34%; with Rattus norvegicus [2] it was 35.2%; in the assay on Rattus norvegicus [3], 46.7%; with Rattus norvegicus [4], 40.6%; in the assay on Rattus norvegicus [5], 34.4%; in the assay on Mus musculus it was 71.7%. In the assay on Rattus norvegicus [6], the inhibition in vivo at 100 mg/kg turned out to be 37.7%.

On to `CNC(=O)CC1CCc2cc(OC)c(OC)cc21` (centres undefined), for which the inhibition in vivo at 100 mg/kg was 30% in the assay with Rattus norvegicus [1]; 24.1% in the assay on Rattus norvegicus [2]; 33.3% in the assay on Rattus norvegicus [3]; 29.7% in the assay on Rattus norvegicus [4]; 15.6% in the assay with Rattus norvegicus [5]; 21.2% in the assay on Mus musculus. In addition, in the assay on Rattus norvegicus [6], the inhibition in vivo at 100 mg/kg was 29%.

For the molecule `COc1cc2c(cc1OC)C(CC(=O)NC(C)(C)C)CC2` (centres undefined), the inhibition in vivo at 100 mg/kg with Rattus norvegicus [1] was 32%; in the assay on Rattus norvegicus [2] it was 31.5%; in the assay with Rattus norvegicus [3] it was 40%; in the assay with Rattus norvegicus [4], 32.8%; in the assay on Rattus norvegicus [5] it was 31.2%; with Mus musculus, 41.8%. For the same molecule, in the assay on Rattus norvegicus [6], the inhibition in vivo at 100 mg/kg was 33.3%.

As to `CCN(CC)C(=O)CC1CCc2cc(OC)c(OC)cc21` (centres undefined), the inhibition in vivo at 100 mg/kg in the assay on Rattus norvegicus [1] was 40%; in the assay with Rattus norvegicus [2], 31.5%; in the assay with Rattus norvegicus [3], 16.7%; with Rattus norvegicus [4] it was 37.5%; with Rattus norvegicus [5], 31.2%; in the assay with Mus musculus, 27.4%. Besides, the inhibition in vivo at 100 mg/kg in the assay on Rattus norvegicus [6] was 37.7%.

Regarding `COc1cc2c(cc1OC)C(CC(=O)NC1CC1)CC2` (centres undefined), the inhibition in vivo at 100 mg/kg stood at 14% in the assay on Rattus norvegicus [1]; 11.1% with Rattus norvegicus [2]; 0% in the assay on Rattus norvegicus [3]; 17.2% with Rattus norvegicus [4]; 21.9% with Rattus norvegicus [5]; 32.7% in the assay on Mus musculus. Further, the inhibition in vivo at 100 mg/kg in the assay on Rattus norvegicus [6] was 18.8%.

For the molecule `CCCNC(=O)CC1CCc2cc(OC)c(OC)cc21` (centres undefined), the inhibition in vivo at 100 mg/kg in the assay with Rattus norvegicus [1] turned out to be 28%; in the assay with Rattus norvegicus [2] it was 22.2%; in the assay with Rattus norvegicus [3], 26.7%; with Rattus norvegicus [4], 26.6%; in the assay on Rattus norvegicus [5], 18.8%; in the assay with Mus musculus, 26.9%. In the assay with Rattus norvegicus [6], the inhibition in vivo at 100 mg/kg turned out to be 29%.

For the molecule `COc1cc2c(cc1OC)C(CC(=O)NCc1ccccc1)CC2` (centres undefined), the inhibition in vivo at 100 mg/kg in the assay on Rattus norvegicus [1] stood at 24%; with Rattus norvegicus [2], 30.6%; with Rattus norvegicus [3], 43.3%; with Rattus norvegicus [4], 18.8%; in the assay with Rattus norvegicus [5] it was 18.8%; in the assay with Mus musculus, 48%. Moreover, in the assay with Rattus norvegicus [6], the inhibition in vivo at 100 mg/kg came to 14.4%.

On to `COc1cc2c(cc1OC)C(CC(=O)NC1CCCC1)CC2` (centres undefined), for which the inhibition in vivo at 100 mg/kg was found to be 52% in the assay on Rattus norvegicus [1]; 40.7% in the assay with Rattus norvegicus [2]; 46.7% with Rattus norvegicus [3]; 45.3% in the assay on Rattus norvegicus [4]; 40.6% with Rattus norvegicus [5]; 37% in the assay on Mus musculus. For the same molecule, the inhibition in vivo at 100 mg/kg in the assay with Rattus norvegicus [6] was found to be 43.5%.

Turning to `CC(=O)Oc1ccccc1C(=O)O` [ASPIRIN], the Activity was -0.51 °C in the assay on Rattus norvegicus [7]; 0.05 °C with Rattus norvegicus [8]; 0.23 °C in the assay with Rattus norvegicus [9]; -0.43 °C in the assay with Rattus norvegicus [10]; -1.45 °C in the assay with Rattus norvegicus [11]; 0.17 °C in the assay with Rattus norvegicus [12]. In the assay on Rattus norvegicus [13], the Activity is 0.11 °C. Also, the inhibition in vivo at 100 mg/kg in the assay with Mus musculus was determined as 61.5%.

For orientation: inhibition in vivo means how much of the control response was suppressed.
